Screens as filed in PubChem BioAssay.
This is a sample that favours compounds with a hit; in the whole collection about 2.2% have one here.
M18AAP inhibitor – PfM18AAP enzyme inhibition. recombinant PfM18AAP, H-Glu-NHMec fluorogenic cleavage. inhibition, % at 7.35 µM. AID 1822. actives 1.2% (n = 290,000);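 active means inhibition above the campaign mean inhibition over all tested compounds plus 3 SD, cut at about 28% in these data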;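 further: 0% = plate median of test compound wells and 100% = 2 mM ZnCl2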
HKDC1 inhibitor – blocks human hexokinase HKDC1 activity; recombinant HKDC1, G6PDH/diaphorase resazurin coupled fluorescence; inhibition, % at 20 µM; actives 0.16% (n = 340,000); Q2TB90;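 active means inhibition above about 35% when tested at 20 µM, limit read from the data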;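 further: plate controls were DMSO wells with enzyme for no effect and DMSO wells lacking enzyme for full effect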
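test system = in-house recombinant HK5 (HKDC1) enzyme | amount = HKDC1 at 5 µg/mL | control set = DMSO-enzyme wells negative, buffer-substituted wells positive | compound = one dose of 20 µM, 1% DMSO | schedule = reaction time 90 min, room temperature, protected from light | technique = resorufin fluorescence at 613 nm | reagent = glucose with 1 mM ATP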
PfG6PD inh – PfG6PD (Plasmodium falciparum) enzyme inhibition | PfGluPho enzyme, NADPH resazurin-diaphorase fluorescence | inhibition, % at 20 µM | actives 0.78% (n = 350,000);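 active means inhibition reaching at least a set limit at 20 µM in the primary screen, cut at about 59% in these data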;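 further: 0% = DMSO wells with substrate and 100% = DMSO wells lacking glucose-6-phosphate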
Neddylation inh – cullin neddylation inhibition; inhibition, % at 25 µM; actives 0.58% (n = 360,000); TR-FRET cullin neddylation, biochemical; P61081+Q13564; in the data active means inhibition above about 36%
Target sequence (P61081 whole entry, looked up): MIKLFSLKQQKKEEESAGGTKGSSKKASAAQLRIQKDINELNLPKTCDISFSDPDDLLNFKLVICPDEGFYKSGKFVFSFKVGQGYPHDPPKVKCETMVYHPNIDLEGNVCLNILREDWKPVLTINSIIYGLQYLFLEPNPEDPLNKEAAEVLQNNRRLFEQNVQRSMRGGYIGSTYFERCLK
Target sequence (Q13564 whole entry, looked up): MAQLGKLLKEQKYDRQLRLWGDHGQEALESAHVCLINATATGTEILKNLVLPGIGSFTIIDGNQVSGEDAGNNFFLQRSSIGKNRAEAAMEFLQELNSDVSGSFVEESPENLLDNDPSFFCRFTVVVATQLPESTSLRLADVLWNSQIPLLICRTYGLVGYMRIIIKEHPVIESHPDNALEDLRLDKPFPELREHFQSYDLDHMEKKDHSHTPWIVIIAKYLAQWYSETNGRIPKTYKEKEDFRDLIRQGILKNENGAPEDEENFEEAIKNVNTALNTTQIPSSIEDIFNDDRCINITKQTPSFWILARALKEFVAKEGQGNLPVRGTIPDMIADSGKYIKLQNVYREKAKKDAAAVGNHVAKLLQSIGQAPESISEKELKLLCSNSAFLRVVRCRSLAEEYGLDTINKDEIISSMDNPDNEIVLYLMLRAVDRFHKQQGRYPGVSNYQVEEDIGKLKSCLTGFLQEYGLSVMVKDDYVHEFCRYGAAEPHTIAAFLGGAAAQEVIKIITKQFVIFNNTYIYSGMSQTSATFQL
* hit, by the source's call; . = no result given.

SMILES | M18AAP inhibitor | HKDC1 inhibitor | PfG6PD inh | Neddylation inh
O=C(c1ccccc1)c1coc2ccc(O)c(Cl)c12 | 9 | -5 | 1 | -13
Cc1ccsc1C(=O)NCCc1nnc2ccccn12 | -14 | -5 | 7 | 0
COc1cc(/C=C(\C#N)C(=O)NCC2CCCO2)c([N+](=O)[O-])cc1OC (stereo unspecified) | 30* | 0 | -4 | 7
COc1ccccc1CCNC(=O)c1cccc(NC(=O)CC2SC(N3CCCCC3)=NC2=O)c1 (stereo unspecified) | . | 0 | 7 | -16
CC(C)(C)Cc1nnc(NC(=O)c2ccc3c(c2)OCO3)s1 | 30* | -3 | 52 | -17
CN(C)c1ccc(-c2nc3cnccn3c2Nc2ccc3c(c2)OCCO3)cc1 | -5 | 0 | 0 | 46*
Cc1ccc(CNc2ccc(CNc3ncn[nH]3)cc2)cc1 | 27 | -8 | 3 | 2
COc1cc(NC(=S)NC(C)(C)C)c(OC)cc1Cl | -1 | -14 | 20 | -4
CCn1cc(C(=O)O)c(=O)c2cc(F)c(N3CCN(C(=S)NC(=O)c4ccc(Br)cc4)CC3)cc21 | -3 | -4 | 15 | 31
CCOC(=O)C1CCc2c(ccc3ccccc23)N1CCC#N (stereo unspecified) | . | . | 19 | 47*
CN(CC(=O)Nc1cccc(F)c1)C(=O)c1cc(-c2ccco2)nc2ccccc12 | . | 9 | 30 | 42*
CC(OC(=O)C1CCCC1)C(=O)Nc1ccc(S(N)(=O)=O)cc1 (stereo unspecified) | . | -5 | -2 | 5
CCOc1cc(CNc2ccc(S(N)(=O)=O)cc2)cc(Cl)c1OC | -8 | -4 | -4 | 9
Clc1ccc(Cl)c(-c2ccc(/C=N/c3ncn[nH]3)o2)c1 | 30* | 7 | 0 | -31
COc1ccc(CN2C[C@H](O)COC[C@@H]3O[C@H](CC(=O)NCc4ccncn4)CC[C@H]32)cc1 | . | . | . | -12
COc1ccc(OC)c(C(=O)CN2CCN(S(=O)(=O)c3ccc(Br)cc3)CC2)c1 | 2 | 2 | 0 | 9
CN(Cc1nccs1)C(=O)c1cc(COc2cccc3cnccc23)on1 | 5 | 3 | -1 | 57*
N#Cc1c(C(F)(F)F)cc(-c2ccco2)nc1SCc1ccccn1 | -2 | -2 | 15 | 12
CC1(C)C(C(=O)OCC(Cl)(Cl)Cl)N2C(=O)C(NC(=O)Cc3ccccc3)C2S1=O (stereo unspecified) | 17 | -4 | 20 | 9
O=c1[nH]cc(N=Cc2cc(Cl)cc(Cl)c2O)c(=O)[nH]1 | -4 | 19 | 1 | 42*
C[C@H](NC(=O)COc1ccc(Cl)cc1)C(=O)N1CCC2(CC1)NCCc1[nH]cnc12 | 4 | 2 | 3 | 0
COc1cc(C(C[N+](=O)[O-])c2c(C)[nH]c3ccccc23)ccc1O (stereo unspecified) | 29* | -3 | 3 | -6
Cc1nn(-c2ccccc2)c(C)c1/C=N/NC(=O)c1ccccc1O | -13 | -4 | -29 | 34
COc1cc(C(=O)NC2CCN(C)CC2)ccc1Nc1ncc2c(n1)N(C1CCCCC1)CCC(=O)N2C | . | 2 | 16 | 40*
Cc1ccnc2nc(C(=O)OCC(=O)N(Cc3ccccc3)C(C)(C)C)nn12 | . | -6 | -5 | 10
SMILES | M18AAP inhibitor | HKDC1 inhibitor | PfG6PD inh | Neddylation inh
CC(C)(C)N1C(=O)Cc2c1nc(N)c1c(N)nc(N3CCCCC3CO)c(C#N)c21 (stereo unspecified) | 14 | 25 | 89* | 22
Cc1c(C(=O)N/N=C/c2ccc(O)c(Br)c2)sc(N)c1C#N | 6 | 6 | 28 | 42*
COc1ccc(-c2ccnc(SCC(=O)N3CCN(c4ccccc4)CC3)n2)cc1 | 1 | -4 | 4 | -1
CCOc1ccc(C(=O)NC(=S)Nc2ccccc2N2CCCCC2)cc1[N+](=O)[O-] | -1 | 8 | -1 | -4
On1ccccc1=S | . | -2 | 75* | 0
O=C(CCC1CCCN(c2ncccn2)C1)NCc1ccccc1F (stereo unspecified) | 32* | -2 | -11 | 4
Cc1nnc2ccc(-c3ccc(NS(=O)(=O)c4ccc(Cl)s4)cc3)nn12 | . | 12 | -8 | 41*
Cc1cc(CNC(=O)c2ccc3oc(C(C)C)nc3c2)nn1C | -16 | -4 | -6 | -2
Cc1cc(=O)oc2cc(OCC(=O)N3CCCC3)c(Cl)cc12 | . | 7 | 6 | 60*
O=c1/c(=C/c2ccccn2)sc2nc3ccccc3n12 | 36* | -1 | 14 | -4
COc1ccc(C[C@](C)(N)C(=O)O)cc1OC | . | -6 | 29 | -10
C/C(=C\C(=S)Nc1ccccc1)Nc1cccc2ccccc12 | 7 | 22 | 5 | 46*
CCc1nc2ccc(C(=O)Nc3ccc(C(=O)N(C)C)cc3)cn2c1N(C)CCCc1ccccc1 | . | . | . | 8
Nc1[nH][nH]c(=O)c1N=Nc1cccc(Cl)c1 | 21 | 2 | -12 | -49
Cn1cccc1C1C(C#N)=C(N)OC2=C1C(=O)CCC2 (stereo unspecified) | 28* | 3 | -1 | 9
CC(C)c1ccc(O)c(NC(=O)c2ncn[nH]2)c1 | 29* | -3 | -5 | -5
CCOC(=O)C1=C(C)c2ccccc2N(C(=O)OC)C1(C)C(=O)OCC (stereo unspecified) | . | 21 | 61* | 7
COC(=O)c1cc(OC)c(OC)cc1NCC(=O)Nc1ccc(C)cc1 | 2 | -5 | 3 | 47*
O=C(N/N=C/c1ccncc1)c1cccc(S(=O)(=O)Nc2ccc(Cl)cc2)c1 | 33* | 12 | -5 | -9
NS(=O)(=O)c1ccc(CNC(=S)Nc2ccc(F)c(Cl)c2)cc1 | -4 | -4 | 34 | -3
NC(=S)N/N=C/c1cccc(O)c1O | 40* | 12 | 6 | 12
C(=N\Nc1nc2ccccc2[nH]1)/c1ccc2ncccc2c1 | -7 | 14 | -3 | 1
O=C1CC(Sc2nnc(-c3ccccc3)o2)C(=O)N1c1ccccc1 (stereo unspecified) | -117 | 3 | -5 | 4
O=C(COC(=O)c1ccc(Cl)c(S(=O)(=O)N2CCOCC2)c1)NCc1ccco1 | . | -3 | 0 | 17
COc1ccc(CC(=O)N2CCN(c3ccc(C4=NNC(=O)CC4C)cc3)CC2)cc1 (stereo unspecified) | -4 | 3 | -12 | 46*
SMILES | M18AAP inhibitor | HKDC1 inhibitor | PfG6PD inh | Neddylation inh
Cc1cc(Cl)ccc1OCC(=O)n1cc(C(=O)c2cc(Cl)ccc2O)cn1 | 30* | . | . | .
O=C(NNC(=O)c1cc2ccccc2cc1O)c1cccs1 | 29* | 1 | -24 | 14
CCOc1ccc(Nc2cc(C)nc(N3CCOCC3)n2)cc1 | -7 | -11 | -3 | 3
S=c1[nH]ncn1/N=C/c1ccc(N2CCOCC2)cc1 | 31* | -2 | 29 | 3
COc1ccc(S(=O)(=O)Oc2c(OC)cc(C(=S)N3CCOCC3)cc2OC)cc1 | 28* | -7 | 40 | 5
N#Cc1ccc(/C=C2\CCCCn3c2nc2cc(C(=O)O)ccc2c3=O)cc1 | 4 | -3 | 17 | -13
S=C(NCc1ccccn1)Nc1cccc(Cl)c1 | 30* | -5 | 1 | 5
CC(C)CCOCC(O)CCC(=O)NNC(=S)Nc1ccccc1 (stereo unspecified) | 8 | -6 | -10 | 13
O=C(O)c1ccc(Nc2nc3ccccc3nc2NS(=O)(=O)c2cccs2)cc1 | -6 | -3 | -12 | 35
CC(=O)N(c1ccc2oc(=O)sc2c1)S(=O)(=O)c1cccc2cccnc12 | 14 | -10 | 13 | 2
